The structures appear in SMILES notation.

The values below come from ChEMBL document CHEMBL1124958 (J Med Chem, 1990).

Assay [1] deals with Serotonin 2 (5-HT2) receptor (Mus musculus) (UniProt Q02152+P34968+P35363). Put plainly: Hill number was determined for inhibition of [3H]ketanserin binding to 5-hydroxytryptamine 2 receptor in mouse cerebral cortex. Format: tissue-based. The gist of the method:
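Hill numbers taken from seven-point inhibition curves of 0.15 nM [3H]ketanserin binding to washed mouse cortical membranes in 50 mM Tris-HCl pH 7.4, incubated 15 min at 37 °C. Nonspecific binding set with 1 μM methysergide; bound radioligand collected by filtration and counted.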

Assay [2] has as its target T1, 5-hydroxytryptamine receptor 1A (Mus musculus) (UniProt Q64264).
T1 sequence (whole entry): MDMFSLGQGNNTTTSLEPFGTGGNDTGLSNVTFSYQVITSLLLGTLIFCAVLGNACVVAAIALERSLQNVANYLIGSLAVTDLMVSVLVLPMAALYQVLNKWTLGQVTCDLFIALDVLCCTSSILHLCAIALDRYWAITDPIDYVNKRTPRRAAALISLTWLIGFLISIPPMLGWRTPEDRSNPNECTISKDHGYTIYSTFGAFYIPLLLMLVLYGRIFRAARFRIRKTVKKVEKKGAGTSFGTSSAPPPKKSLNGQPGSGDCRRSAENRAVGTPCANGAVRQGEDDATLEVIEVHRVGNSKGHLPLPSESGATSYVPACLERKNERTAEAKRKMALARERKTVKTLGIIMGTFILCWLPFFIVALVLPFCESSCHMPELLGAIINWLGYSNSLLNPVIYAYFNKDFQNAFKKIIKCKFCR
Put plainly: Hill number was determined for inhibition of [3H]8-OH-DPAT binding to 5-hydroxytryptamine 1A receptor in mouse hippocampus. The format is tissue-based.

Assay [3] concerns the target T2, 5-hydroxytryptamine receptor 1A (Mus musculus, UniProt Q64264).
T2 sequence (Q64264 whole entry): T1 sequence (whole entry)
As to the kind of experiment: Inhibitory activity towards 5-hydroxytryptamine 1A receptor by the displacement of [3H]8-OH-DPAT in mouse hippocampus. The format is tissue-based. In general terms: Loss of bound radioactivity is the signal in a displacement assay; it reports binding, not function.

Assay [4] addresses T3, Serotonin 2 (5-HT2) receptor (Mus musculus, UniProt Q02152+P34968+P35363). As to the kind of experiment: Inhibitory activity towards 5-hydroxytryptamine 2 receptor by the displacement of [3H]ketanserin in mouse cerebral cortex. The format is tissue-based. The gist of the method: (§1)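 BALB/cBy mouse cerebral cortex, homogenized in 0.25 M sucrose; 1000g supernatant pelleted at 35000g and washed in 50 mM Tris-HCl pH 7.4. Nonspecific binding defined with 1 μM methysergide. Filtration on GF/B, scintillation counting. IC50 from computer fit of seven-point curves, averaged over 2–5 determinations.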

Assay [5] concerns the target T2, 5-hydroxytryptamine receptor 1A. As to the kind of experiment: Binding affinity towards 5-hydroxytryptamine 1A receptor by the displacement of [3H]8-OH-DPAT in mouse hippocampus. Format: tissue-based. The gist of the method:
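Membranes incubated in triplicate with 1.2 nM [3H]8-OH-DPAT plus varying analogue concentrations, 30 min at 23 °C, 0.5 mL final volume. Filtered on PEI-pretreated GF/B; scintillation counting. IC50 derived from seven-point inhibition curves.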

In assay [6] the target is T3, Serotonin 2 (5-HT2) receptor. Put plainly: Binding affinity towards 5-hydroxytryptamine 2 receptor by the displacement of [3H]-ketanserin in mouse cerebral cortex. The format is tissue-based. The method, boiled down:
as §1

In assay [7] the target is T1, 5-hydroxytryptamine receptor 1A (Mus musculus). The following applies: Hippocampus.
The species named for assay [8] is Mus musculus. As to the kind of experiment: Hill number was determined for inhibition of [3H]ketanserin binding in mouse cerebral cortex. Format: tissue-based. The method, boiled down:
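Cerebral cortex from adult BALB/cBy mice was homogenised in ice-cold 0.25 M sucrose pH 7.4. The 1000g supernatant was washed at 35000g in 50 mM Tris-HCl pH 7.4. Triplicate incubations ran 15 min at 37 °C with 0.15 nM [3H]ketanserin and varying analogue concentrations, final 2 mL. Nonspecific binding was set with 1 μM methysergide, and bound ligand was filtered on GF/B and counted by scintillation. Inhibition curves had seven points.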

The species named for assay [9] is Mus musculus. As to the kind of experiment: Hill number was determined for inhibition of [3H]8-OH-DPAT binding in mouse hippocampus. Format: functional. The gist of the method: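 Triplicate incubations ran 30 min at 23 °C with 1.2 nM [3H]8-OH-DPAT over varying analogue concentrations, followed by filtration on polyethylenimine-treated GF/B filters and scintillation counting. Inhibition curves had seven points.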

Serotonin 2 (5-HT2) receptor (Mus musculus), sequence (P34968 whole entry, looked up): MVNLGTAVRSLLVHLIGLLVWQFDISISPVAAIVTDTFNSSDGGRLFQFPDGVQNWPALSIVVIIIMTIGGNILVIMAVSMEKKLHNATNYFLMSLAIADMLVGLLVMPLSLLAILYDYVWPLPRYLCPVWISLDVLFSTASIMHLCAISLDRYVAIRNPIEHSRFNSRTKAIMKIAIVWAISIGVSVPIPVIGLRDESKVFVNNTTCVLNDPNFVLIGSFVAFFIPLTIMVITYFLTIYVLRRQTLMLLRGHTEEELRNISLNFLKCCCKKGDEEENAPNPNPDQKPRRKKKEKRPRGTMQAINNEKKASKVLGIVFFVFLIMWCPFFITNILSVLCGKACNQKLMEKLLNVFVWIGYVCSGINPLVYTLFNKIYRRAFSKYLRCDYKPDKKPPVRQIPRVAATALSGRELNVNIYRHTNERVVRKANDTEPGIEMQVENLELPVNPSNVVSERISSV
Serotonin 2 (5-HT2) receptor (Mus musculus), sequence (P35363 whole entry, looked up): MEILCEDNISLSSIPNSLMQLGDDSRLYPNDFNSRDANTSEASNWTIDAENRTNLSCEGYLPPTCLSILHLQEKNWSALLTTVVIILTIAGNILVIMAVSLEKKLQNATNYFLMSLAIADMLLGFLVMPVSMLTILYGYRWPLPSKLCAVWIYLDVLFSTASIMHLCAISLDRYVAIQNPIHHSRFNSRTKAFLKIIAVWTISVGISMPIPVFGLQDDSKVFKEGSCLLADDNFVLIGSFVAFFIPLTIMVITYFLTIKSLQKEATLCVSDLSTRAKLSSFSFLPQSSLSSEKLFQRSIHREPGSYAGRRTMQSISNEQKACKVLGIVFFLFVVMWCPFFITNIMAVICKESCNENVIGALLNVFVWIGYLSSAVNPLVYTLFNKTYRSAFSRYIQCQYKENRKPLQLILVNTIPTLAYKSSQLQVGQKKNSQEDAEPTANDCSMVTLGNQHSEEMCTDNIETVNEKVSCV
Serotonin 2 (5-HT2) receptor (Mus musculus), sequence (Q02152 whole entry, looked up): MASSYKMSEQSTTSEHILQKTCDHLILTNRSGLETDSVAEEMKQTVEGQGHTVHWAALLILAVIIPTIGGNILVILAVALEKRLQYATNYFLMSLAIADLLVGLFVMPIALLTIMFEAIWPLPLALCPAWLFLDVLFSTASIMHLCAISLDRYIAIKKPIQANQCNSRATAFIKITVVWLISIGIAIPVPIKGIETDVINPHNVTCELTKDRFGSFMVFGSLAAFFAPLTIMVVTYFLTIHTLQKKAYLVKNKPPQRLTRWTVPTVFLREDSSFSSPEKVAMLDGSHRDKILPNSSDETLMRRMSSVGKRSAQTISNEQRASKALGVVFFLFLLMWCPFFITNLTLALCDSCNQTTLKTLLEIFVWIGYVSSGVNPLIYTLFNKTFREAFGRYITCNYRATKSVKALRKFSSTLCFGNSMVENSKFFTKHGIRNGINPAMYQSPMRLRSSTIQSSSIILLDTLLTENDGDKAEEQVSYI

`O=C1CC2CCC1C(N1CCCCC1)C2c1ccccc1` (stereo not drawn): the Hill coefficient (commonly a measure of the steepness of the concentration-response curve) in assay [1] turned out to be 1.2; in [2], 0.89. Besides, the 50% inhibitory concentration (IC50) (usually the concentration at which inhibition is half-maximal) turned out to be 358 µM in assay [3] and 181 µM in assay [4]. The figures for the Ki in assay [5] and in assay [6] were 274 µM and 132 µM, respectively.
For `O=C1CC2CCC1C(N1CCCC1)C2c1c[nH]c2ccccc12` (stereo in doubt; 9a) [listing 1 of 2 here], the IC50 in [3] is 46 µM; in [4] it was 32 µM. Besides, the Ki (commonly the equilibrium dissociation constant of an inhibitor or competing ligand from its target) amounted to 32 µM in assay [5] and 23 µM in assay [6].
With `O=C1CC2CCC1C(N1CCCC1)C2c1c[nH]c2ccccc12` (stereo in doubt; 9a) [listing 2 of 2 here], the Hill coefficient in assay [1] turned out to be 0.9; in assay [7] it was 0.95.
`O=C1CC2CCC1C(N1CCCC1)C2c1c[nH]c2ccccc12` (stereo in doubt; 9b) [listing 1 of 2 here]: the IC50 came to 53 µM in assay [3] and 96 µM in assay [4]. The same molecule displayed an inhibition constant (Ki) in [6] of 70 µM.
Regarding `O=C1CC2CCC1C(N1CCCC1)C2c1c[nH]c2ccccc12` (stereo in doubt; 9b) [listing 2 of 2 here], the Hill coefficient in [1] turned out to be 1; in [2], 0.47.
For `O=C1CC2CCC1C(N1CCCCC1)C2c1c[nH]c2ccccc12` (stereo in doubt; 10a) [listing 1 of 2 here], the concentration for half-maximal inhibition (IC50) in assay [3] came to 86 µM; in assay [4], 5 µM. For the same molecule, the Ki was 61 µM in assay [5] and 4 µM in [6].
As to `O=C1CC2CCC1C(N1CCCCC1)C2c1c[nH]c2ccccc12` (stereo in doubt; 10a) [listing 2 of 2 here], the Hill coefficient in assay [1] was found to be 1; in [2], 1.2.
For the molecule `O=C1CC2CCC1C(N1CCCCC1)C2c1c[nH]c2ccccc12` (stereo in doubt; 10b) [listing 1 of 2 here], the results for the IC50 in assay [3] and in assay [4] were 160 µM and 84 µM, respectively. For the same molecule, the Ki in assay [5] was 115 µM; in assay [6] it was 61 µM.
Regarding `O=C1CC2CCC1C(N1CCCCC1)C2c1c[nH]c2ccccc12` (stereo in doubt; 10b) [listing 2 of 2 here], the Hill coefficient in [1] stood at 0.9; in assay [2], 0.88.
With `C1=CC2CCC1C(c1c[nH]c3ccccc13)C2N1CCCC1` (stereo in doubt; 12a) [listing 1 of 2 here], the IC50 in assay [3] turned out to be 12 µM; in [4], 19 µM. In addition, the Ki in assay [5] came out at 8.5 µM; in assay [6] it was 14 µM.
For the molecule `C1=CC2CCC1C(c1c[nH]c3ccccc13)C2N1CCCC1` (stereo in doubt; 12a) [listing 2 of 2 here], the Hill coefficient in assay [1] was found to be 1; in [2], 0.95.
On to `C1=CC2CCC1C(c1c[nH]c3ccccc13)C2N1CCCC1` (stereo in doubt; 12b) [listing 1 of 2 here], for which the figures for the IC50 in assay [3] and in assay [4] were 47 µM and 24 µM, respectively. In assay [6], the Ki was 17 µM.
As to `C1=CC2CCC1C(c1c[nH]c3ccccc13)C2N1CCCC1` (stereo in doubt; 12b) [listing 2 of 2 here], the results for the Hill coefficient in [1] and in assay [2] were 0.9 and 0.61, respectively.
With `C1=CC2CCC1C(c1c[nH]c3ccccc13)C2N1CCCCC1` (stereo in doubt; 13a) [listing 1 of 2 here], the figures for the IC50 in assay [3] and in assay [4] were 18 µM and 10 µM, respectively. Moreover, the Ki is 13.5 µM in assay [5] and 8 µM in [6].
Consider `C1=CC2CCC1C(c1c[nH]c3ccccc13)C2N1CCCCC1` (stereo in doubt; 13a) [listing 2 of 2 here], for which the Hill coefficient in assay [1] worked out at 1; in [2], 0.93.
`C1=CC2CCC1C(c1c[nH]c3ccccc13)C2N1CCCCC1` (stereo in doubt; 13b) [listing 1 of 2 here]: the IC50 in assay [3] came out at 89 µM; in assay [4], 13 µM. In [6], the Ki is 9 µM.
For the molecule `C1=CC2CCC1C(c1c[nH]c3ccccc13)C2N1CCCCC1` (stereo in doubt; 13b) [listing 2 of 2 here], the Hill coefficient was 0.9 in assay [1] and 0.69 in [2].
As to `NCCc1c[nH]c2ccc(O)cc12` [SEROTONIN], the Hill coefficient turned out to be 0.85 in the assay filed under Mus musculus [8] and 0.75 in the assay filed under Mus musculus [9].
